pEC50, pIC50, pKi: −log10 of the molar value.

In data set [1] the target is T1, Prostaglandin D2 receptor (Homo sapiens, UniProt Q13258).
T1 sequence (Q13258 whole entry): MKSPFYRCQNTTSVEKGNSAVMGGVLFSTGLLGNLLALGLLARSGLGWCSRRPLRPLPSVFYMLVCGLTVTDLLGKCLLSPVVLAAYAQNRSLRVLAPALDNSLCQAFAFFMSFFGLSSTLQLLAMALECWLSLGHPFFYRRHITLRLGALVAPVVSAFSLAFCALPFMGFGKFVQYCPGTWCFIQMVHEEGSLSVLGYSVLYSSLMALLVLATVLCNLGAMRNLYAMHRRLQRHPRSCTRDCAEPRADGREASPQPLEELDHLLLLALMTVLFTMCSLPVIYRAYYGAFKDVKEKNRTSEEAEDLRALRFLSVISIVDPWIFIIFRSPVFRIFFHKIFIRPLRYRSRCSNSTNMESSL
Kind of data set: Binding affinity towards human DP receptor expressed in CHO cells. The format is cell-based. In outline:
(§1)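 Radioligand binding on membranes from CHO cells expressing recombinant human CRTH2 or human DP receptor, reported as Ki.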

In data set [2] the target is T2, Prostaglandin D2 receptor 2 (Homo sapiens, UniProt Q9Y5Y4).
T2 sequence (Q9Y5Y4 whole entry): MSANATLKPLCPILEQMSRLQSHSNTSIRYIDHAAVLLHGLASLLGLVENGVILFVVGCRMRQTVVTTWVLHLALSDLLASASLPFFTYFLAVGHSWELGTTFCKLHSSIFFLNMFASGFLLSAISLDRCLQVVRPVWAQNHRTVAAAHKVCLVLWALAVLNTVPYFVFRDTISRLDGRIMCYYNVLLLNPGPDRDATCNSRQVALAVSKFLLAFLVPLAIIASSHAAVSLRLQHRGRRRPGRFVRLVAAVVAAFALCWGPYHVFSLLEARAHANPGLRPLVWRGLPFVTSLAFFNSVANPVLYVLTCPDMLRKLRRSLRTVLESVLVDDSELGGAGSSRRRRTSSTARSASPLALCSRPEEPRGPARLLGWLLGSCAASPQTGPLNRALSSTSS
Kind of data set: Binding affinity towards human CRTH2 receptor expressed in CHO cells. In kind it is cell-based. Put shortly: as §1

Data set [3] deals with T2, Prostaglandin D2 receptor 2. Kind of data set: Concentration required to inhibit PGD-2 (10 nM) stimulated [Ca2+] flux in CHO cells expressing human CRTH2 receptor. In kind it is cell-based. Put shortly: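 CHO cells expressing human CRTH2 were stimulated with 10 nM PGD2 and calcium mobilization was read. Inhibition is expressed as IC50. Antagonism was also tested by parallel shifts of the PGD2 dose–response curve with increasing antagonist (pA2).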

A short description of data set [4]: Maximum plasma concentration upon p.o. dose of 10 mg/kg in rats. In kind it is ADME, organism-based. The note with it: rat, po. Further details: dose 10 mg/kg, route oral. In outline: (§2)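 Rats given a single dose, 1 mg/kg intravenous or 10 mg/kg oral, then sampled for plasma levels. Cmax, Tmax and AUCinf come from the plasma concentration–time profile.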
A short description of data set [5]: Area under curve for the compound upon i.v. dose of 1 mg/kg in rats. The format is ADME, organism-based. Further details: dose 1 mg/kg, route intravenous. To be noted: rat, in vivo, iv. In outline: as §2
Data set [6] is described as follows: Maximum plasma concentration upon i.v. dose of 1 mg/kg in rats. In kind it is ADME, organism-based. Further details: dose 1 mg/kg, route intravenous. The note with it: rat, iv. In outline: as §2
Data set [7] can be described thus: Time taken by the compound to reach its maximum concentration in plasma upon p.o. dose of 10 mg/kg in rats. To be noted: rat, po. The format is ADME, organism-based. Further details: dose 10 mg/kg, route oral. In outline:
as §2

The nature of data set [8]: Area under curve for the compound upon p.o. dose of 10 mg/kg in rats. In kind it is ADME, organism-based. Further details: dose 10 mg/kg, route oral. To be noted: rat, in vivo, po. Put shortly: as §2
Data set [9] can be described thus: Oral bioavailability upon p.o. dose of 10 mg/kg in rats. In kind it is ADME, organism-based. To be noted: rat, in vivo.
The target in data set [10] is T2, Prostaglandin D2 receptor 2. Nature of the data set: In vitro agonist potency towards human CRTH2 receptor expressed in CHO cells; range 15 to 50 nM.
Data set [11] has the same target. Kind of data set: Binding affinity towards human CRTH2 receptor expressed in CHO cells; range 25 nM to 8 uM. In kind it is cell-based.

Consider `Cc1ccc(S(=O)(=O)n2c(C)c(CC(=O)O)c3cc(F)ccc32)cc1`, for which the pKi was < 5.00 in [1] and 6.34 in data set [2]. Also, the negative-log IC50 (pIC50) in data set [3] was 5.66.

Regarding `Cc1nc(S(=O)(=O)n2c(C)c(CC(=O)O)c3cc(F)ccc32)cn1C`, the pKi in data set [1] was < 5.00; in data set [2], 5.53. Also, the negative logarithm of the IC50 (pIC50) in data set [3] was < 5.00.

In the case of `CCCCS(=O)(=O)n1c(C)c(CC(=O)O)c2cc(F)ccc21`, the negative-log Ki (pKi) in data set [1] is < 5.00; in [2], 6.20. Also, the pIC50 in data set [3] was 6.07.

Turning to `Cc1c(CC(=O)O)c2cc(F)ccc2n1S(=O)(=O)c1cccc(F)c1`, the pKi in [1] was 5.16; in data set [2] it was 6.65. Also, the pIC50 in [3] was 6.19.

Turning to `Cc1c(CC(=O)O)c2cc(F)ccc2n1S(=O)(=O)c1ccc(S(C)(=O)=O)cc1`, the values for the Cmax in [4] and in data set [6] were 332 ng/mL and 1800 ng/mL, respectively. The area under the curve (AUC) in data set [5] turned out to be 619 ng·h/mL; in [8], 3480 ng·h/mL. For the same molecule, the Tmax in data set [7] amounted to 1.8 h. The pKi in data set [1] was < 5.00; in [2] it was 7.17. Besides, in data set [9], the bioavailability turned out to be 56%. Further, in data set [3], the pIC50 is 6.80.

Turning to `Cc1c(CC(=O)O)c2cc(F)ccc2n1S(=O)(=O)c1ccccc1`, the pKi in data set [1] is 5.31; in data set [2], 6.60. In [3], this molecule had a pIC50 of 6.01.

Take `Cc1c(CC(=O)O)c2cc(F)ccc2n1S(=O)(=O)c1ccc(Cl)cc1`: the pKi in data set [1] was 5.07; in data set [2] it was 7.54. Further, in data set [3], the pIC50 was 7.59.

For `COc1ccc(S(=O)(=O)n2c(C)c(CC(=O)O)c3cc(F)ccc32)cc1`, the negative logarithm of the Ki (pKi) in data set [1] was 5.11; in data set [2], 6.52. Further, the pIC50 in [3] was 6.50.

For `Cc1c(CC(=O)O)c2cc(F)ccc2n1S(=O)(=O)c1ccc(F)cc1`, the values for the negative-log Ki (pKi) in [1] and in data set [2] were < 5.00 and 7.15, respectively. The negative logarithm of the IC50 (pIC50) in [3] is 6.80.

`O=C(O)C[C@@H]1CCn2c1c(Sc1ccc(Cl)cc1)c1ccc(F)cc12` had a negative-log Ki (pKi) in data set [2] of 9.10.

Turning to `Cc1c(CC(=O)O)c2cc(F)ccc2n1S(=O)(=O)c1cc(Cl)ccc1Cl`, the pKi is 5.73 in data set [1] and 7.72 in data set [2]. In data set [3], this molecule showed a negative logarithm of the IC50 (pIC50) of 7.36.

For `COc1ccc2c(c1)c(CC(=O)O)c(C)n2C(=O)c1ccc(Cl)cc1` [INDOMETHACIN], the pEC50 in [10] is 7.30. The molecule also showed a pKi in [11] of 5.10.

On to `CSc1ccc(C=C2C(C)=C(CC(=O)O)c3cc(F)ccc32)cc1` [SULINDAC SULFIDE], for which, in data set [2], the pKi is 5.46.

What is called pKi is the Ki on a negative log10 scale, so that one unit is a factor of ten. Low values mean a large Ki, high ones a small Ki. Broadly, the pIC50 is the negative decadic logarithm of the IC50, by convention in mol/L. In general, Cmax refers to the peak of the concentration-time curve. The term AUC denotes concentration integrated over time. Read a low AUC as less exposure. A word on the Tmax: it is the time from dosing to the highest level. For orientation: bioavailability means the share of a dose that reaches the circulation, judged against a reference dose that is usually intravenous. The pEC50 is the negative decadic logarithm of the EC50, by convention in mol/L. A high value points to a low EC50.
